The record followed here is ChEMBL document CHEMBL1140848, “Redox-active dinitrodiphenylthioethers against Leishmania: synthesis, structure-activity relationships and mechanism of action studies” (Bioorg Med Chem, 2009).

Molecules are shown by their SMILES. Active and inactive are the calls of the source. No cut-off for these calls is given here.

The subject of one data set is Vero. The data set can be described thus: Cytotoxicity against african green monkey Vero cells after 3 days by tetrazolium dye based colorimetric assay. The format is cell-based. Conditions: Chlorocebus sabaeus, 72 h. In a few lines:
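Vero cells were grown in alpha-MEM with 10% HI-FBS. 1 × 10^3 cells per well received 2-fold compound dilutions for 3 days at 37 °C, 5% CO2. Growth was read as tetrazolium (CellTiter) absorbance at 490 nm. IC50 by four-parameter dose-response fit.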

Data set [1] in a line: Cytotoxicity against CD1 mouse macrophages at 6.3 uM after 72 hrs. The format is cell-based. Conditions: macrophage.
In a further data set the test system is Leishmania amazonensis. The data set can be described thus: Antileishmanial activity against beta-lactamase transfected Leishmania amazonensis in CD1 mouse macrophages assessed as infected macrophages after 72 hrs. The format is functional, organism-based. In a few lines: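 Starch-elicited peritoneal macrophages from CD-1 mice were plated at 1 × 10^6 cells/ml and adhered overnight. They were infected overnight at 34 °C with β-lactamase-expressing L. amazonensis (5 × 10^6 cells/ml) and washed. Twofold compound dilutions were applied for 72 h at 34 °C. Cells were lysed in 0.1% Triton X-100 with 100 µM nitrocefin for 4 h at 37 °C and read at A490. IC50 by four-parameter fit.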

In data set [2] the test system is Leishmania donovani. The data set can be described thus: Antileishmanial activity against Leishmania donovani MHOM/SD/62/1S-CL2D axenic amastigotes after 3 days by tetrazolium dye based colorimetric assay. The format is functional, organism-based. The following applies: 72 h. An outline of the steps:
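Axenic amastigotes adapted from promastigotes and kept in amastigote medium at 37 °C. 6 × 10^4 cells per well, 2-fold compound dilutions, 3 days at 37 °C in 5% CO2. Growth read as tetrazolium (CellTiter) absorbance at 490 nm several hours after dye addition. IC50 from a four-parameter dose-response fit. Three or more separate experiments.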

The subject of data set [3] is Leishmania donovani. The data set can be described thus: Reduction of parasitemia in Leishmania donovani LV82 promastigotes infected BALB/c mouse at 25 mg/kg/day, ip for 5 days relative to control. The format is functional. Also noted: scale not given: the % may be the effect or the level left. Conditions: route intraperitoneal. In a few lines: (§1)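 Infected BALB/c mice were dosed i.p. once daily for 5 days, starting 7 days post-infection. Vehicles were 10% DMSO/70% cremophor-ethanol (3:1)/20% PBS, or PBS for miltefosine. On day 14, Giemsa-stained liver smears were scored as amastigotes per 1000 liver cells × liver weight (mg) and compared with vehicle controls. 4–5 mice per group, SD.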

For data set [4], the system named is Leishmania donovani. The data set can be described thus: Antiparasitic activity against Leishmania donovani promastigotes assessed as reduction of membrane potential by rhodamine 123 assay. Also noted: scale not given: the % may be the effect or the level left. In kind it is functional. An outline of the steps:
(§2)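 Promastigotes at 1 × 10^6 cells/ml were exposed to compounds in 1% DMSO for 24 h, at 10 µM and above. FCCP 100 µM for 2 h served as positive control. Cells were then stained with 1 µM rhodamine 123 for 1 h and read by flow cytometry. Results are % fluorescence reduction against vehicle controls. Three experiments, SEM.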

The test system of data set [5] is Leishmania donovani. The data set can be described thus: Reduction of parasitemia in Leishmania donovani LV82 promastigotes infected BALB/c mouse at 50 mg/kg/day, ip for 5 days relative to control. The format is functional. The following applies: route intraperitoneal. Also noted: scale not given: the % may be the effect or the level left.
Data set [6] can be described thus: Lipophilicity, log P of the compound. The format is physicochemical. Conditions: octanol/water. In a few lines:
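clogP was calculated with the ChemAxon/Marvin program.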

Data set [7] in a line: Cytotoxicity against CD1 mouse macrophages at 13 uM after 72 hrs. Conditions: macrophage. In kind it is cell-based.
For data set [8], the system named is Leishmania donovani. The data set can be described thus: Antileishmanial activity against Leishmania donovani promastigotes assessed as induction of ROS production in by flow cytometric detection at 100 uM after 24 hrs. The format is functional, organism-based. In a few lines: (§3)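 Log-phase promastigotes were loaded with 10 µg/ml CM-H2DCFDA in FBS-free medium for 60 min at 25 °C. They were then resuspended at 1 × 10^6 cells/ml and exposed to compounds in 1% DMSO for 24 h. Fluorescence was read by flow cytometry on 10,000 cells and normalized to vehicle controls (=1.0). H2O2 250 µM served as positive control. Three experiments, SEM.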

The test system of data set [9] is Leishmania donovani. The data set can be described thus: Antileishmanial activity against Leishmania donovani promastigotes assessed as induction of ROS production in by flow cytometric detection at 1 uM after 24 hrs. The format is functional, organism-based. An outline of the steps: as §3
Data set [10] concerns Leishmania donovani. Briefly: Antileishmanial activity against Leishmania donovani promastigotes assessed as induction of ROS production in by flow cytometric detection at 0.1 uM after 24 hrs. In kind it is functional, organism-based. An outline of the steps: as §3
Data set [11] relates to Leishmania donovani. The data set can be described thus: Antiparasitic activity against Leishmania donovani promastigotes assessed as reduction of membrane potential 10 uM by rhodamine 123 assay. The format is functional. Also noted: scale not given: the % may be the effect or the level left. An outline of the steps: as §2
For data set [12], the system named is Leishmania donovani. The data set can be described thus: Antileishmanial activity against Leishmania donovani promastigotes assessed as induction of ROS production in by flow cytometric detection at 10 uM after 24 hrs. The format is functional, organism-based. An outline of the steps:
as §3

Data set [13] is described as follows: Cytotoxicity against CD1 mouse macrophages assessed as infected macrophages at 3.1 uM after 72 hrs. The format is cell-based. Conditions: macrophage.
Data set [14] deals with Leishmania donovani. Briefly: Reduction of parasitemia in Leishmania donovani infected BALB/c mouse at 3 mg/kg/day, ip for 5 days relative to control. The format is functional. Also noted: scale not given: the % may be the effect or the level left. Conditions: route intraperitoneal. In a few lines: as §1

Regarding `O=[N+]([O-])c1cc(C(F)(F)F)cc([N+](=O)[O-])c1Sc1ccccc1`, the IC50 in the data set on Vero is 6 µM; with Leishmania amazonensis, 2.6 µM; in the data set with Leishmania donovani [2], 0.96 µM. Besides, in data set [1], the Activity result is recorded as “Toxic”.

In the data set on Leishmania donovani [2], `Cc1cc(Sc2ccc([N+](=O)[O-])cc2)c(Cl)cc1Cl` yielded an IC50 of 88 µM.

As for `COc1ccc(Sc2c([N+](=O)[O-])cc(C#N)cc2[N+](=O)[O-])cc1`, the Activity in the data set on Leishmania donovani [3] came to 28%.

In the data set on Leishmania donovani [2], `Cc1cc(Sc2c(C(F)(F)F)cc(C(F)(F)F)cc2C(F)(F)F)c(Cl)cc1Cl` yielded an IC50 of 100 µM.

`Cc1cc(Sc2c([N+](=O)[O-])cc([N+](=O)[O-])cc2C(F)(F)F)c(Cl)cc1Cl`: the IC50 was determined as 5.2 µM with Vero, 1.8 µM with Leishmania amazonensis and 0.62 µM with Leishmania donovani [2]. For the same compound, the Activity entry in [1] is “Toxic”.

For `COc1ccc(Sc2c([N+](=O)[O-])cc(C(F)(F)F)cc2[N+](=O)[O-])cc1`, the IC50 with Vero was determined as 12 µM; in the data set on Leishmania amazonensis, 5.1 µM; in the data set on Leishmania donovani [2], 1.9 µM.

In the data set with Leishmania donovani [2], `O=[N+]([O-])c1cc(C(F)(F)F)cc([N+](=O)[O-])c1Oc1ccc(Cl)cc1Cl` returned an IC50 of 3.4 µM.

As for `Cc1cc(Sc2ccc(C(F)(F)F)cc2[N+](=O)[O-])c(Cl)cc1Cl`, the concentration for half-maximal inhibition (IC50) in the data set on Leishmania donovani [2] stood at 98 µM.

Turning to `O=[N+]([O-])c1cc(C(F)(F)F)cc([N+](=O)[O-])c1Nc1ccc(Cl)cc1Cl`, half-maximal inhibition in the data set with Leishmania donovani [2] (IC50) required 25 µM.

With `Cc1cc(Sc2c([N+](=O)[O-])cccc2[N+](=O)[O-])c(Cl)cc1Cl`, it took 23 µM to reach half-maximal inhibition with Leishmania donovani [2] (IC50). Besides, the Activity in the data set with Leishmania donovani [4] is less than 20%.

`O=[N+]([O-])c1cc(C(F)(F)F)cc([N+](=O)[O-])c1Sc1ccc(O)cc1` gave an IC50 in the data set with Leishmania donovani [2] of 3.3 µM.

In the data set with Leishmania donovani [2], `CCSc1c([N+](=O)[O-])cc(C(F)(F)F)cc1[N+](=O)[O-]` came in with an IC50 of 98 µM.

In the case of `Cc1cc(Sc2c([N+](=O)[O-])cc(C(F)(F)F)cc2[N+](=O)[O-])c(Cl)cc1Cl`, the half-maximal inhibitory concentration (IC50) with Vero came to 9.7 µM; in the data set on Leishmania amazonensis it was 3.4 µM; in the data set on Leishmania donovani [2], 0.56 µM. The Activity was -2% in the data set with Leishmania donovani [5], “Toxic” in [7] and “Dose-dependent effect” with Leishmania donovani [4]. The compound further displayed a logP in [6] of 6.85. Besides, in the data set with Leishmania donovani [8], the outcome was Active. Also, the outcome in the data set on Leishmania donovani [9] and in the data set on Leishmania donovani [10] was inactive.

The compound `Cc1cc(Sc2ncc(C(F)(F)F)cc2[N+](=O)[O-])c(Cl)cc1Cl` displayed an IC50 with Leishmania donovani [2] of 59 µM.

With `O=[N+]([O-])c1cc(C(F)(F)F)cc([N+](=O)[O-])c1SC1CCCCC1`, in the data set on Leishmania donovani [2], inhibition was half-maximal at 35 µM (IC50).

Turning to `Cc1cccc(Sc2c([N+](=O)[O-])cc(C(F)(F)F)cc2[N+](=O)[O-])c1`, the IC50 is 7.3 µM in the data set with Vero, 2.4 µM with Leishmania amazonensis and 1.6 µM in the data set with Leishmania donovani [2]. For the same compound, the Activity entry in [1] is listed as “Toxic”.

On to `Cc1cc(Sc2c([N+](=O)[O-])cc(C#N)cc2[N+](=O)[O-])c(Cl)cc1Cl`, for which the Activity in the data set with Leishmania donovani [11] is on record as 90%; in [7], “Toxic”. Also, the figures for the IC50 with Vero, with Leishmania amazonensis and in the data set on Leishmania donovani [2] were 11 µM, 5.8 µM and 1 µM, respectively. Moreover, the result in the data set on Leishmania donovani [8] and in the data set with Leishmania donovani [12] was Active.

As to `O=[N+]([O-])c1cc(C(F)(F)F)cc([N+](=O)[O-])c1Sc1ccc(Cl)cc1Cl`, the IC50 in the data set with Vero amounted to 4.3 µM; in the data set on Leishmania amazonensis, 2.6 µM; in the data set with Leishmania donovani [2] it was 0.4 µM. Also, the Activity result in [13] is given as “Toxic”.

For `O=C(O)c1ccccc1Sc1c([N+](=O)[O-])cc(C(F)(F)F)cc1[N+](=O)[O-]`, the midpoint of inhibition with Leishmania donovani [2], the IC50, lay at 7.3 µM.

Compound `COc1cc([C@@H]2c3cc4c(cc3[C@H](O)[C@H]3COC(=O)[C@H]23)OCO4)cc(OC)c1OC` [PODOFILOX] showed an IC50 in the data set with Vero of 0.023 µM.

In the case of `CCCCCCCCCCCCCCCCOP(=O)([O-])OCC[N+](C)(C)C` [MILTEFOSINE], the Activity with Leishmania donovani [14] stood at 41%.

For the compound `Cc1cc([N+](=O)[O-])c(Sc2cc(C)c(Cl)cc2Cl)c([N+](=O)[O-])c1`, the result in the data set with Leishmania donovani [9], in the data set with Leishmania donovani [12] and in the data set with Leishmania donovani [10] was inactive. In the data set on Leishmania donovani [2], the IC50 is greater than 200 µM. For the same compound, in the data set on Leishmania donovani [4], the Activity was less than 20%.
